Experiments:
Histone deacetylase 1 [1] = molecular target: T1, Histone deacetylase 1 (Homo sapiens, UniProt Q13547); assay: Inhibition of human HDAC1 using (Z-(Ac)Lys-AMC) as substrate after 90 mins by fluorescence analysis
Histone deacetylase 8 = molecular target: T2, Histone deacetylase 8 (Homo sapiens, UniProt Q9BY41); assay: Inhibition of human HDAC8 using Z-L-Lys([…]-trifluoroacetyl)-AMC as substrate after 90 mins by fluorescence analysis
T2 sequence (Q9BY41 whole entry): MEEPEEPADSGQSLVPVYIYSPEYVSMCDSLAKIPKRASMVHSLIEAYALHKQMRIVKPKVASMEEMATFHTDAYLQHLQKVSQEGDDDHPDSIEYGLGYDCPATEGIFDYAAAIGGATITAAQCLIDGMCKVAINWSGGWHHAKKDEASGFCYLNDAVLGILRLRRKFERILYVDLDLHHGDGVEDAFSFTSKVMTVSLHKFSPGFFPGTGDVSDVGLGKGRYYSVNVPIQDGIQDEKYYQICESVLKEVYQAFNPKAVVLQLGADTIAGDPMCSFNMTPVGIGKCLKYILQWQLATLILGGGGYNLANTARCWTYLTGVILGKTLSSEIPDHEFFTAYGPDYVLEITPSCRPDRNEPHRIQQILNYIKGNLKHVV

[2] = molecular target: T3, Protein deacetylase HDAC6 (Homo sapiens, UniProt Q9UBN7); assay: Inhibition of human HDAC6 using (Z-(Ac)Lys-AMC) as substrate after 90 mins by fluorescence analysis
T3 sequence (Q9UBN7 whole entry): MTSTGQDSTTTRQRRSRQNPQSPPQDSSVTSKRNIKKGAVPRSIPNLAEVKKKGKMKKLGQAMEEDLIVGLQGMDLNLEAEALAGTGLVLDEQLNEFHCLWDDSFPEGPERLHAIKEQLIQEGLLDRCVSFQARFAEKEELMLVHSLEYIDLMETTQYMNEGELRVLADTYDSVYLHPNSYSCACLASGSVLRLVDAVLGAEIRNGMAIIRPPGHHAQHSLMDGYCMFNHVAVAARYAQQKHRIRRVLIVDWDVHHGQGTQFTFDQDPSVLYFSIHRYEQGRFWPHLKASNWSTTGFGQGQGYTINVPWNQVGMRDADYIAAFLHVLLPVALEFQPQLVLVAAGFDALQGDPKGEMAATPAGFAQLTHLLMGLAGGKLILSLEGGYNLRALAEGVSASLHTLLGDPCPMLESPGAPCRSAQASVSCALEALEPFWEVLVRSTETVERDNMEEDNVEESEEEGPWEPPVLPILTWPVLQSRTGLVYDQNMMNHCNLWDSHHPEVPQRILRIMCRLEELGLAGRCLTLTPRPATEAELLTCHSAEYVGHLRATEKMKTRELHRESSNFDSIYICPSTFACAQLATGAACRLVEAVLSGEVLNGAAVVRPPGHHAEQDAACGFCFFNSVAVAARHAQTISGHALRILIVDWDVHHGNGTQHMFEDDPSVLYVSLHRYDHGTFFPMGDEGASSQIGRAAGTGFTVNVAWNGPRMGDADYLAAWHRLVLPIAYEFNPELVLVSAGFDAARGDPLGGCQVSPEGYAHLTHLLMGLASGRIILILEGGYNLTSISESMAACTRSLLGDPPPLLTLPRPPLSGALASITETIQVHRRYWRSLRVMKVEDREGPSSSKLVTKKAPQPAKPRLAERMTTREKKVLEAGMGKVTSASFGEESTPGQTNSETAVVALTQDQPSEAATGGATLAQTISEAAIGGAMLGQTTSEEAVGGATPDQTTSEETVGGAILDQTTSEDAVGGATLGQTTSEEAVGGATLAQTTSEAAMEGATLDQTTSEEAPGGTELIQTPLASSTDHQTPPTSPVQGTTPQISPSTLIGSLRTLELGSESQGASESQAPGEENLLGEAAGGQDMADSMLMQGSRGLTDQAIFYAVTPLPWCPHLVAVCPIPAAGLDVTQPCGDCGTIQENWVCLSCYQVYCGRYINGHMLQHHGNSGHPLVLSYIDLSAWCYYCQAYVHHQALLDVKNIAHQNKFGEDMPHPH

Histone deacetylase 1 [3] = molecular target: T1, Histone deacetylase 1; assay: Inhibition of human HDAC1 at 10 uM using (Z-(Ac)Lys-AMC) as substrate after 90 mins by fluorescence analysis
[4] = molecular target: T4, Histone deacetylase 8 (Homo sapiens) (UniProt Q9BY41); assay: Inhibition of human HDAC8 at 100 uM using Z-L-Lys([…]-trifluoroacetyl)-AMC as substrate after 90 mins by fluorescence analysis
T4 sequence (whole entry): T2 sequence (Q9BY41 whole entry)

[5] = Cytotoxicity against human HL60 cells after 72 hrs by cell titre 96 aqueous cell proliferation assay; format: functional, HL-60
Method in brief: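 HL60 cells, 5000/well in RPMI with 10% FBS, 2 mM L-glutamine and penicillin/streptomycin, treated with a range of concentrations (0.05% DMSO control) for 72 h. MTS/PMS (20:1) was then added and A490 read after 2-4 h, with the cell-free background subtracted. GI50 is the concentration giving 50% viable cells; triplicates, mean of at least two experiments.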

Homo sapiens = organism: Homo sapiens; assay: Selectivity ratio of IC50 for class1 HDAC (unknown origin) to IC50 for HDAC6 (unknown origin)
Method in brief: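 Ratio of IC50 HDAC1 (or HDAC8) to IC50 HDAC6. Human recombinant HDAC1/6 were run in Tris-HCl pH 8.0 with NaCl, KCl, MgCl2 and BSA, using ZMAL substrate. HDAC8 was run in KH2PO4/Tris pH 7.5 with Z-L-Lys(ε-trifluoroacetyl)-AMC. All: 90 min at 37 °C, then TSA/trypsin stop for 30 min, fluorescence ex 390/em 460 nm. IC50 is the mean of at least two experiments.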

T1 sequence (Q13547 whole entry): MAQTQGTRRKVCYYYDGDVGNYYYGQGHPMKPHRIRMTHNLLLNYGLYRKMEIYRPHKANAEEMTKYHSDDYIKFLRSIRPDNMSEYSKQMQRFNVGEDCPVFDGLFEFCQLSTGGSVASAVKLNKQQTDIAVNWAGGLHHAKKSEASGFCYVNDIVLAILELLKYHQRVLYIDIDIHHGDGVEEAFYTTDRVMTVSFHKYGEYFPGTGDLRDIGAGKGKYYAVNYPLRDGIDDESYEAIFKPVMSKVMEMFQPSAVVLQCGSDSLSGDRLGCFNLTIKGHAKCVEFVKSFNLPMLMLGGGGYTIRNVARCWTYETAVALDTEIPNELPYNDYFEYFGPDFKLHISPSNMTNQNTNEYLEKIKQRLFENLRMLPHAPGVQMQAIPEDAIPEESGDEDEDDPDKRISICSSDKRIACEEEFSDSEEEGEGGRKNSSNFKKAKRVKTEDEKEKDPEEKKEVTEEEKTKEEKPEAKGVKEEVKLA

Compound `O=C(NO)c1coc(-c2cccs2)n1` has an IC50 (Histone deacetylase 1 [1]) of 36.5 µM, an IC50 (Histone deacetylase 8) of 8.13 µM and an IC50 [2] of 0.311 µM.
`O=C(NO)c1csc(C(c2ccccc2)c2ccccc2)n1` showed an IC50 (Histone deacetylase 1 [1]) of 47.7 µM, an IC50 (Histone deacetylase 8) of 12.9 µM and an IC50 [2] of 3.69 µM.
`O=C(NO)c1coc(-c2cccc(-c3ccccc3)c2)n1` showed an IC50 (Histone deacetylase 1 [1]) of 19.1 µM, an IC50 (Histone deacetylase 8) of 10.1 µM and an IC50 [2] of 0.5 µM.
For `O=C(NO)c1csc(-c2cccnc2)n1`, the inhibition (Histone deacetylase 1 [3]) was 36% and the IC50 [2] was 0.3 µM.
`O=C(NO)c1noc(-c2ccc(-c3ccccc3)cc2)n1` gave an IC50 (Histone deacetylase 1 [1]) of 14.9 µM, an inhibition [4] of 62% and an IC50 [2] of 1.31 µM.
For `O=C(NO)c1coc(-c2ccccc2Br)n1`, the IC50 (Histone deacetylase 1 [1]) was 22.6 µM, the IC50 (Histone deacetylase 8) was 20.2 µM and the IC50 [2] was 2.18 µM.
`O=C(NO)c1coc(-c2ccc(-c3ccccc3)cc2)n1` gave an IC50 (Histone deacetylase 1 [1]) of 29.5 µM, an IC50 (Histone deacetylase 8) of 27.3 µM and a GI50 ([5]; Homo sapiens, HL-60, 72 h) of 5.6 µM. The IC50 [2] was 0.089 µM.
In the case of `COc1ccc2cc(-c3nc(C(=O)NO)co3)ccc2c1`, the IC50 (Histone deacetylase 1 [1]) is reported as 22.5 µM, the IC50 (Histone deacetylase 8) is reported as 29.1 µM and the IC50 [2] is reported as 0.182 µM.
Compound `O=C(NO)c1noc(-c2ccccc2)n1` has an IC50 (Histone deacetylase 1 [1]) of 25 µM, an IC50 (Histone deacetylase 8) of 38.5 µM and an IC50 [2] of 0.112 µM.
Compound `Cc1ccc(-c2nc(C(=O)NO)co2)cc1` has an IC50 (Histone deacetylase 1 [1]) of 40.1 µM, an IC50 (Histone deacetylase 8) of 33.9 µM and an IC50 [2] of 0.313 µM.
`O=C(NO)c1csc(-c2ccccc2)n1` showed an IC50 (Histone deacetylase 1 [1]) of 10.3 µM, an IC50 (Histone deacetylase 8) of 12.1 µM and an IC50 [2] of 1.91 µM.
For `COc1ccc(-c2nc(C(=O)NO)co2)cc1`, the IC50 (Histone deacetylase 1 [1]) was 32.9 µM, the IC50 (Histone deacetylase 8) was 50.9 µM and the GI50 ([5]; Homo sapiens, HL-60, 72 h) was 29.2 µM. For the same compound, the IC50 [2] was 0.195 µM.
`O=C(NO)c1csc(-c2ccc(Br)cc2)n1` showed an IC50 (Histone deacetylase 1 [1]) of 17.5 µM, an IC50 (Histone deacetylase 8) of 36.4 µM and a GI50 ([5]; Homo sapiens, HL-60, 72 h) of 11.1 µM. The IC50 [2] was 1.06 µM.
Work on `O=C(NO)c1coc(-c2ccc3ccccc3c2)n1` yielded an IC50 (Histone deacetylase 1 [1]) of 12.2 µM, an IC50 (Histone deacetylase 8) of 26.2 µM and a GI50 ([5]; Homo sapiens, HL-60, 72 h) of 6.3 µM. It also gave an IC50 [2] of 0.089 µM.
Work on `O=C(NO)c1noc(-c2ccc(Br)cc2)n1` yielded an IC50 (Histone deacetylase 1 [1]) of 33.5 µM, an IC50 (Histone deacetylase 8) of 20 µM and an IC50 [2] of 2.77 µM.
In the case of `O=C(CCCCCCNC(=O)c1cnc(N(c2ccccc2)c2ccccc2)nc1)NO`, the Ratio IC50 (Homo sapiens) is reported as 10.
Work on `O=C(NO)c1csc(Cc2ccccc2)n1` yielded an IC50 (Histone deacetylase 1 [1]) of 83.6 µM, an IC50 (Histone deacetylase 8) of 35 µM and an IC50 [2] of 2.54 µM.
In the case of `O=C(NO)c1coc(-c2ccccc2)n1`, the IC50 (Histone deacetylase 1 [1]) is reported as 29.9 µM, the IC50 (Histone deacetylase 8) is reported as 41.9 µM and the GI50 ([5]; Homo sapiens, HL-60, 72 h) is reported as 44.1 µM. For the same compound, the IC50 [2] was 0.27 µM.
For `O=C(NO)c1coc(-c2ccc(Br)cc2)n1`, the GI50 ([5]; Homo sapiens, HL-60, 72 h) was 10.2 µM.
Work on `O=C(NO)c1coc(C(c2ccccc2)c2ccccc2)n1` yielded an IC50 (Histone deacetylase 1 [1]) of 93.9 µM, an IC50 (Histone deacetylase 8) of 2.7 µM and an IC50 [2] of 9.37 µM.
For `O=C(NO)c1csc(-c2cnccn2)n1`, the IC50 (Histone deacetylase 1 [1]) was 82.2 µM, the IC50 (Histone deacetylase 8) was 61.4 µM and the IC50 [2] was 8.85 µM.
With `O=C(NO)c1coc(-c2ccc(Cl)cc2)n1` the IC50 (Histone deacetylase 1 [1]) was 19.6 µM, the IC50 (Histone deacetylase 8) was 30.8 µM and the IC50 [2] was 0.081 µM.
`O=C(NO)c1coc(-c2ccc(F)cc2)n1` gave an IC50 (Histone deacetylase 1 [1]) of 23.7 µM, an IC50 (Histone deacetylase 8) of 43.3 µM and a GI50 ([5]; Homo sapiens, HL-60, 72 h) of 30.1 µM. It also gave an IC50 [2] of 0.11 µM.
For `O=C(CCCCCCC(=O)Nc1ccccc1)NO` [VORINOSTAT], the GI50 [5] was 0.08 µM.

Reference: ChEMBL document CHEMBL3769396 (J Med Chem, 2016)
